# Hits are enriched below; roughly 2.9% of the tested compounds scored in any of these assays.
# T cruzi inh: T. cruzi replication inhibition; T. cruzi beta-gal in NIH3T3, luminescence, 90 h; inhibition, % (test concentration not listed); 300,000 tested, 1.4% active; AID 1885;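 active = mean inhibition across valid replicates above about 55%, limit read from the data; inconclusive = mean below that limit but half or more replicates reach it; inactive = mean below it, under half of replicates reach it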;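 note: signal also drops with host cell toxicity which is not excluded here; 0% = plate median of DMSO wells and 100% = zero luminescence signal; higher percent means less beta-gal luminescence so fewer parasites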
#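 Test system: β-gal T. cruzi (Tulahuen C4) inside NIH/3T3 cells / Quantity: 5,000 cells/well / Measured by: luminescence from GalScreen with 0.05% NP40, read after 60 min / Medium: DMEM plus 2% FBS / Measure: parasite load inhibition, % / Reagent: Tulahuen C4 trypomastigotes, 5000/well / Schedule: co-culture of at least 90 h after 3 h attachment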
# H9c2 TAG inh: reduces triacylglycerol accumulation in H9c2 cells. Nile Red lipid (TAG) fluorescence; cells loaded with 200 µM oleic acid. inhibition, % at 12.5 µM. 230,000 tested, 0.66% active;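 active = pattern-corrected inhibition of lipid staining of at least 50% with the nuclear-stain viability signal not falling by more than 50%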;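 note: 0% = DMSO wells and 100% = triacsin C control wells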
# NR1D1 modulator: modulates human Rev-erb alpha binding to DNA; 370,000 tested, 0.79% active; activity, % at 10 µM; AID 1259318; Rev-erbα–FITC-DNA binding, fluorescence polarization, 90 min;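 active = activity above about 14%, limit read from the data; passing the limit was not always enough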;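 note: 0% = DMSO wells with 35 nM protein and 100% = DMSO wells with 750 nM protein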
# Target sequence (P20393 whole entry, looked up): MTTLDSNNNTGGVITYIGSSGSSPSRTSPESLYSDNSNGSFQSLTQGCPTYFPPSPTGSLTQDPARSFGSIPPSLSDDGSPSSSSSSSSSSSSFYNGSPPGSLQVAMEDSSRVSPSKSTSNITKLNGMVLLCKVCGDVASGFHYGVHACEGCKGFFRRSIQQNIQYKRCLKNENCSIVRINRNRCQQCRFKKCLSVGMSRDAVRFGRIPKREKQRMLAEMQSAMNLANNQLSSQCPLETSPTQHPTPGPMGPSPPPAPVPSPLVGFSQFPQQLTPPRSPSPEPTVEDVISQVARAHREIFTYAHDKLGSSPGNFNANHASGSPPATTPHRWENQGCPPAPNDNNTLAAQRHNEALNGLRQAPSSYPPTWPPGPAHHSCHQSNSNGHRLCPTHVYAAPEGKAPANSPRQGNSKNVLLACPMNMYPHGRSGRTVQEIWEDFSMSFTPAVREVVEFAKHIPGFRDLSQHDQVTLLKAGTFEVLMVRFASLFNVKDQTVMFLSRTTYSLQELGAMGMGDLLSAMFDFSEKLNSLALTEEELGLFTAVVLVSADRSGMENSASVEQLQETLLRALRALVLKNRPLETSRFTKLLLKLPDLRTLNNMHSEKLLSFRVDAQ
# PG9 Ab binder: binds the HIV-1 gp120 antibody PG9. inhibition, % at 6.7 µM. TR-FRET gp120-PG9 antibody binding. AID 624416. 360,000 tested, 0.43% active; in the data active = inhibition above about 8.5%
# iPSC survival up: increases survival of single human iPS cells; hiPSC single-cell survival, ATPlite luminescence; 100% = ROCK inhibitor wells, 0% = DMSO; survival enhancement, % at 20 µM; 360,000 tested, 0.044% active; AID 602274; in the data active = survival enhancement above about 18%;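 note: cells exposed to compounds for 16 hours before the ATP read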
# MIN6 prolif: induces beta-cell replication in MIN6 cells. AID 2380. 330,000 tested, 0.29% active. MIN6 cells proliferation, ATPlite luminescence, 48 h; cells starved in 0.2% serum; 100% = growth in 10% serum. proliferation, % at 10 µM;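 active = compounds whose signal lies at least 3.5 SD above the mean of all wells on their plate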;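 note: 0% = DMSO-treated cells in low-serum medium and 100% = 10% serum control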
# TAG conf: triacylglycerol accumulation inhibition, confirmation | shares compounds with H9c2 TAG inh | H9c2 lipid accumulation, Nile Red fluorescence; cells loaded with 200 µM oleic acid | inhibition, % at 12.5 µM | 990 tested, 71% active;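 active = mean inhibition across replicates of 40% or more; inactive = mean inhibition below 40%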;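 note: plate controls were DMSO only wells for no effect and Triacsin C treated wells for full effect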
# An asterisk follows results filed as active; ? = inconclusive; nt = no result shown.
SMILES,T cruzi inh,H9c2 TAG inh,NR1D1 modulator,PG9 Ab binder,iPSC survival up,MIN6 prolif,TAG conf
CC1(C(=O)Nc2ccc3c(c2)OCO3)Cc2c(-c3cccc(C(N)=O)c3)ccnc2O1 (stereo unspecified),nt,58.6*,3.5,-1.1,-0.2,nt,68.8*
O=C(NCC1CCCN(C(=O)c2cccc(C(F)(F)F)c2)C1)c1ccc(F)cc1 (stereo unspecified),5.2,nt,2.0,0.9,0.8,-1.1,nt
O=C(Nc1ccc(F)cc1)c1ccccc1F,-19.1,nt,-0.7,-0.2,0.6,-1.9,nt
CC(C)(Oc1ccc(Cl)cc1)C(=O)Nc1ccc2oc(-c3ccncc3)nc2c1,13.0,56.6*,0.2,-2.7,2.5,-0.5,46.4*
COc1ccc([C@H]2CC(=O)C=C(c3ccc(OC)cc3OC)C2)cc1,nt,51.9*,-0.5,-0.9,-1.6,-6.4,80.9*
Cc1ccc2c(=O)n3c(nc2c1)C(Cc1ccc(O)cc1)NC(=O)c1cc2ccccc2cc1-3 (stereo unspecified),nt,52.6*,4.0,-0.7,-1.4,nt,67.2*
CCCN(CCC)CCNC(=O)c1cc2c(=O)n(CC)c3ccccc3c2s1,23.1,51.6*,0.8,-0.5,1.2,-6.3,68.2*
COc1cc2c(cc1OC)CN(C(=S)Nc1ccccc1Cl)CC2,11.0,61.9*,0.3,1.1,0.0,0.5,6.1
O=c1[nH]nc(-c2ccc(NCCO)c([N+](=O)[O-])c2)c2ccccc12,-12.9,nt,8.2,-1.5,-0.2,1.2,nt
COc1ccccc1/C=C/C(=O)NCC(=O)N/N=C/c1cc(Br)ccc1OC,27.6,53.6*,-0.9,-4.0,0.2,-2.4,39.8
Cc1cccc(COC[C@H](Cc2ccccc2)N2CCN(C(=O)c3cc(Cl)cc(Cl)c3)CCC2=O)c1,nt,nt,7.9,2.0,-0.6,nt,nt
CCN1CCCC1CNC(=O)c1cc2c(-c3cccc(OC)c3)nn(C)c2s1 (stereo unspecified),40.5,28.8,-5.2,2.5,1.4,-2.4,nt
CC(C)c1ccc(S(=O)(=O)c2cn(Cc3ccc(F)cc3)c3cc4c(cc3c2=O)OCO4)cc1,18.7,nt,nt,nt,nt,-0.6,nt
CC(=O)NCCc1nc2ccccc2n1CCOc1ccccc1C,-6.1,1.6,2.1,0.9,-0.4,4.0,nt
CNC(=O)/C(C#N)=C/c1cn(CC(=O)OC)c2ccccc12,-16.1,7.7,0.5,-1.7,2.1,-1.2,nt
CCC(C)NCC(=O)Nc1ccc(-c2nc3cc(NC(=O)CNC(C)CC)ccc3o2)cc1 (stereo unspecified),nt,53.2*,-4.0,-1.1,-2.5,-4.1,31.4
CN(C)CCCNc1nc2sc3c(c2c(=O)n1CCc1ccccc1)CCCCC3,?,59.6*,4.3,-1.8,-0.1,-4.0,34.4
N#Cc1c(SCC(N)=O)nc(-c2ccccc2)c2c1CCCC2,0.4,nt,5.7,4.2,3.2,0.6,nt
CCOC(=O)CSc1cccc2cccnc12,27.1,95.7*,9.3,-2.1,0.8,-3.6,40.7*
CCOc1ncccc1C(=O)OCC(=O)Nc1ccc(Cl)cn1,nt,-7.9,-1.0,-2.1,4.4,1.4,nt
CCc1ccc(C(=O)Nc2nc3ccccc3[nH]2)cc1,30.9,nt,4.1,-1.5,-0.8,-3.6,nt
Clc1cccc(Nc2nc(-c3ccncc3)nc3ccccc23)c1,42.9,66.5*,-22.0,1.4,-0.7,-4.3,51.8*
O=[N+]([O-])c1cccc(-c2nc3ccc([N+](=O)[O-])cc3[nH]2)c1,23.0,6.7,-0.3,1.5,-0.5,-3.5,nt
c1ccc(COc2ncnc3c2ncn3CCCNC2CCN(Cc3ccccc3)CC2)cc1,nt,63.4*,3.4,-1.5,-2.3,nt,35.0
CCOCCOC(=O)c1[nH]c2c(c1C)C(=O)CC(c1cccs1)C2 (stereo unspecified),20.6,52.7*,-2.5,-0.2,-0.5,-3.9,49.5*
SMILES,T cruzi inh,H9c2 TAG inh,NR1D1 modulator,PG9 Ab binder,iPSC survival up,MIN6 prolif,TAG conf
COC(=O)c1sccc1NC(=O)CSc1ccccc1N,-9.4,0.8,-5.8,0.2,-0.3,0.2,nt
N#CC[C@H](Cc1ccccc1)N1CC[C@@H](O)CCC1=O,3.1,3.2,-1.4,0.3,0.2,-2.7,nt
Cc1c(C(=O)OCC(C)C)[nH]c2c1C(=O)CC(c1cccs1)C2 (stereo unspecified),54.7*,63.5*,-0.7,3.5,2.3,-3.4,50.2*
C=CCN1C(=O)/C(=C2/Sc3ccc(OC)cc3N2C)SC1=Nc1ccccc1,-2.4,6.4,-3.8,3.2,-0.2,1.5,nt
COc1ccc(Nc2oc(-c3ccc(Cl)cc3)nc2C#N)cc1,31.5,54.4*,1.9,0.1,-1.3,-1.1,52.1*
CCc1cc2ccc(C)c(C)c2nc1SCC(=O)Nc1cc(C)on1,-0.4,nt,15.7,1.1,0.1,-1.3,nt
CCN(CC)S(=O)(=O)c1ccc(NC(=O)c2c(-c3ccccc3)noc2C)cc1,3.1,28.1,-8.2,-0.2,-0.1,-8.2,nt
COC(=O)c1c(-c2ccc(OC)cc2)sc2ccccc12,nt,nt,nt,nt,nt,-4.5,nt
Cc1cccc(NC(=O)CN2CCN(C(=O)c3ccc(OCc4cn5ccccc5n4)cc3)CC2)c1C,nt,-5.7,-7.5,-1.4,-2.1,-1.9,nt
CCCC1O[C@@H]2C[C@H]3[C@@H]4CCC5=CC(=O)C=C[C@]5(C)[C@H]4[C@@H](O)C[C@]3(C)[C@]2(C(=O)CO)O1 (stereo partly specified),26.7,66.3*,-2.9,0.2,-4.0,-4.2,79.3*
Cc1cc(C)c2nc(N3CCC(C(=O)NCCCN4CCCCC4)CC3)sc2c1,14.9,60.4*,0.3,0.2,-3.9,-5.8,33.0
Cc1nc2cc(-c3cccc(F)c3)nn2c(C)c1CCC(=O)NC(C)CCc1ccco1 (stereo unspecified),39.3,-1.6,nt,nt,0.5,0.8,nt
O=C(CCc1ccccc1)NNC(=S)NC(=O)c1ccccc1,-23.6,nt,-2.1,0.6,0.6,-2.8,nt
Cc1ccc(NC(=O)COC(=O)c2ccc3c(c2)NC(=O)C2CCCN32)cc1 (stereo unspecified),-6.1,66.4*,5.3,2.3,1.0,-4.7,22.1
CCOC(=O)C1=C(C)N(C[C@@H]2CC[C@@H](Cc3ccc(-c4ccccc4)cc3)O2)C(=O)NC1c1cccc2ccccc12 (stereo partly specified),nt,78.0*,1.3,0.8,-1.9,nt,78.4*
COc1ccccc1N1CCN(C(=O)c2ccc3[nH]c(C)c(C)c3c2)CC1,2.4,nt,-4.0,-0.3,0.1,-3.5,nt
CC(=O)c1ccc(NC(=O)CSc2nc(C)cc(C)c2C(N)=O)cc1,-16.4,-11.5,1.2,-0.4,-0.9,-0.6,nt
CC(=O)Nc1cccc(-c2ccnc3c2CC(C)(C(=O)NCc2ccc(N(C)C)cc2)O3)c1 (stereo unspecified),nt,57.4*,-2.8,-2.5,-1.7,nt,54.0*
COc1cc(/C=C/CN2CCC(C(=O)NC(c3ccc(F)cc3)c3ccc4ccccc4n3)CC2)ccc1OC(C)=O (stereo unspecified),nt,53.6*,-2.9,-0.2,-1.5,nt,54.1*

# High-throughput results (PubChem)
